Data as given in PubChem BioAssay.
Activity calls are given as the source filed them.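 Rule for the calls, unless noted: active = viability at or below 30% in both replicate assays; inconclusive = viability at or below 30% in just one of the two assays; inactive = the rest.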

Legend:
[1] = reducers of endogenous Her2 protein level, primary screen, SKBR3 breast tumor cells, AlphaScreen, ATP viability (AID 461;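 active = Her2 level under about 52% in both replicate screens, with viability over 70% of control, limit read from the data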;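 for Her2 level: lower value means less Her2 protein in the cells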;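 for viability: percent of carrier control wells set as 100% viability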); details: 18-24 h, measured here: SKBR3 viability, ATP luminescence, at 10 µM
[2] = target: Receptor tyrosine-protein kinase erbB-2 (Homo sapiens) (UniProt P04626); test: as above; details: 18-24 h, at 10 µM, stronger effect = lower value
Receptor tyrosine-protein kinase erbB-2 (Homo sapiens), sequence (P04626 whole entry, looked up): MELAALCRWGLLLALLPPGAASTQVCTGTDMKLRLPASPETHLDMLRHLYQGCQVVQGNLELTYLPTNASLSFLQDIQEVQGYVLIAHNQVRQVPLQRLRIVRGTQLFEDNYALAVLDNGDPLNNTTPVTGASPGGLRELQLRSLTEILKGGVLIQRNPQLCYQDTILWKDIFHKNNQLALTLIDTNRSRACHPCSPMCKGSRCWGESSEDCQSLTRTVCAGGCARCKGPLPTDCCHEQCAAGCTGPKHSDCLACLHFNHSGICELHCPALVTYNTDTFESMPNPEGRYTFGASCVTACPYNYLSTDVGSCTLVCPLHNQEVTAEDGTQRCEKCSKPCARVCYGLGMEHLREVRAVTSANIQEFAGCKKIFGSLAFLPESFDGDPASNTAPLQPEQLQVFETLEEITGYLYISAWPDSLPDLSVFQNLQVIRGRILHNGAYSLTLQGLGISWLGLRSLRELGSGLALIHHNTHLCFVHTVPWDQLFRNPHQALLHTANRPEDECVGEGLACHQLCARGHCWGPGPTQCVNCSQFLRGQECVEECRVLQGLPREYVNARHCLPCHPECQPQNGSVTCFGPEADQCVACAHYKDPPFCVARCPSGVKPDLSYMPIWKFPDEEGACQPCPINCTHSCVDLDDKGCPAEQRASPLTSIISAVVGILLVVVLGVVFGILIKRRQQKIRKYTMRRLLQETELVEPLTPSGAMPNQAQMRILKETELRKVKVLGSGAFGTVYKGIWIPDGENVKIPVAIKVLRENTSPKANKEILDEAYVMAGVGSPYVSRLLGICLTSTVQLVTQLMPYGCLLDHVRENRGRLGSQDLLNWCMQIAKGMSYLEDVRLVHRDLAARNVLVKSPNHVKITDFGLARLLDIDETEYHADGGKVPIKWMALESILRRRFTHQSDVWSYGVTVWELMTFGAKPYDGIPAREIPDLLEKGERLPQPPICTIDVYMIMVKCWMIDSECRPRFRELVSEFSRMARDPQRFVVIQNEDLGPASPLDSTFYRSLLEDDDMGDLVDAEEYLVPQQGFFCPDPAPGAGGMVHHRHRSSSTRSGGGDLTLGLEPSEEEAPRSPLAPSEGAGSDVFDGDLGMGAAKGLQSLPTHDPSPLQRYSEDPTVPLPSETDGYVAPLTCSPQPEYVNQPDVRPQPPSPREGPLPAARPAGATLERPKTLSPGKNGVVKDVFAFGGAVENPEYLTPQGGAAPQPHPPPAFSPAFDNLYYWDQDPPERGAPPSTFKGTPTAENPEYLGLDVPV

[3] = SK-BR-3 cell growth inhibitors, pilot screen, 24 h, human (AID 572;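 active = viability at or below 10% of carrier control in both of two separate runs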;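 note: compound exposure lasted between 18 and 24 h rather than exactly 24 h; 100% = carrier-treated control wells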); details: SK-BR-3 viability, CellTiter-Glo luminescence, at 10 µM, stronger effect = lower value
[4] = HUVEC growth inhibition – cell-based, human, primary screen (AID 575); details: HUVEC proliferation, CellTiter-Glo luminescence, 72 h; at 10 µM; stronger effect = lower value;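 note: 100% = median of untreated cell wells with 0.1% DMSO on each plate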
Procedure, shortened: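 system = HUVEC primary cells | amount = 1250 cells/well | buffer or medium = supplemented EBM, 2% fetal bovine serum | dosing = single-point 10 µM, DMSO 0.1% final | times = 72 h compound incubation | detection = CTG luminescence | read-out = % viability relative to median vehicle-well signal on each plate | control set = vehicle and MePR control wells | format = collagen-coated 384-well format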

[5] = growth inhibitors of H69AR lung tumor, primary screen, human, duplicate replicates (AID 580;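 active = viability at or under a set limit in both replicates, limit being median viability minus 3 SD, cut at about 48% in these data, passing the limit was not always enough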;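 note: 100% = mean luminescence of untreated wells and 0% = no signal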); details: H69AR lung tumor cells viability, ATP luminescence, 72 h; at 10 µM; stronger effect = lower value
[6] = reversal of MRP1-mediated doxorubicin resistance, pilot screen, H69AR cells, doxorubicin co-treatment (AID 601;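 active = viability loss from added drug above about 55%, and viability with drug at most 40%, in both replicates, limit read from the data, passing the limit was not always enough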); details: CellTiter-Glo, 72 h, at 10 µM; for differential viability (reversal): stronger effect = higher value
[7] = 384-well plate pilot, post-Golgi transport modulator project, inhibition of yeast transport mutant growth (AID 636; in the data active = inhibition above about 31%); details: absorbance 615 nm, about 18 h, stronger effect = higher value
[8] = growth suppression of yeast trafficking mutant, preliminary HTS, modulators of trafficking downstream of Golgi apparatus project, 1536-format plate, OD 615 nm (AID 637; in the data active = inhibition above about 30%); details: yeast transport mutant growth, absorbance 615 nm, 18 h; stronger effect = higher value
[9] = H69AR cells + 2 uM doxorubicin, measured here: viability with 2 uM doxorubicin, stronger effect = lower value
[10] = H69AR cells, compound alone cytotoxicity

Row | SMILES | viability [1] [%] | Her2 level [2] | viability [3] | viability [4] | viability [5] | differential viability (reversal) ([6]; H69AR cells + 2 uM doxorubicin) | viability [6, 9] [%] | viability [6, 10] [%] | inhibition [7] | inhibition [8]
1 | Cc1ccc(-c2cn3nc(C)c(C)nc3n2)cc1 | 106 | 94% (inactive) | 106% (inactive) | 75.4% (inactive) | 85.5% (inactive) | 4% (inactive) | 81.5 | 85.5 | -4.93% (inactive) | 0% (inactive)
2 | CC(=O)OC1c2ccccc2C(=O)N1c1ccccc1C (stereo not given) | 100 | 106% (inactive) | 100% (inactive) | 99.9% (inactive) | 105% (inactive) | 14.2% (inactive) | 91.2 | 105 | 0.64% (inactive) | 0.83% (inactive)
3 | COc1ccc(S(=O)(=O)CCC(=O)O)cc1 | 96.5 | 83.5% (inactive) | 96.5% (inactive) | 93.7% (inactive) | 106% (inactive) | 10.3% (inactive) | 95.7 | 106 | -4.05% (inactive) | 2.54% (inactive)
4 | COc1ccc2[nH]c(=O)c(CN(CC3CCCO3)C(=O)Nc3ccc(F)cc3)cc2c1 (stereo not given) | 84.5 | 113% (inactive) | 84.5% (inactive) | 26.1% (active) | 39.4% (active) | -8.38% (inactive) | 47.8 | 39.4 | -0.68% (inactive) | 2.46% (inactive)
5 | CC12CCC(C(=O)N3CCCCC3)(CC1=O)C2(C)C (stereo not given) | 97.5 | 102% (inactive) | 97.5% (inactive) | 96.3% (inactive) | 97.8% (inactive) | 0.59% (inactive) | 97.2 | 97.8 | -3.08% (inactive) | -0.83% (inactive)
6 | N#Cc1ccc(COC(=O)Cn2nnc(-c3ccccc3)n2)cc1 | 111 | 96% (inactive) | 111% (inactive) | 89.5% (inactive) | 70.7% (inactive) | 6.57% (inactive) | 64.1 | 70.7 | -3.12% (inactive) | -0.95% (inactive)
7 | Cc1ccc(C(c2sc3nc(C)nn3c2O)N2CC(C)OC(C)C2)cc1 (stereo not given) | 97 | 93% (inactive) | 97% (inactive) | 104% (inactive) | 101% (inactive) | 11.1% (inactive) | 90.2 | 101 | -1.17% (inactive) | 0.49% (inactive)
8 | O=C(O)CCNc1nc(-c2ccccc2)nc2ccccc12 | 87 | 102% (inactive) | 87% (inactive) | 96.3% (inactive) | 91.1% (inactive) | -2.72% (inactive) | 93.8 | 91.1 | -0.13% (inactive) | -1.11% (inactive)
9 | COc1ccc(-c2nnc(-c3cccs3)o2)cc1OC | 75 | 110% (inactive) | 75% (inactive) | 92.7% (inactive) | 94.6% (inactive) | 1.17% (inactive) | 93.5 | 94.6 | -3.78% (inactive) | -3.93% (inactive)
10 | CC1(C)Cc2cccc(OCC(=O)O)c2O1 | 107 | 90% (inactive) | 107% (inactive) | 94.5% (inactive) | 95.4% (inactive) | 7.61% (inactive) | 87.8 | 95.4 | -4.53% (inactive) | -3.97% (inactive)
11 | COc1cc2c(c(OC)c1)C(c1ccncc1)CC(=O)N2 (stereo not given) | 89 | 96.5% (inactive) | 89% (inactive) | 91.7% (inactive) | 111% (inactive) | 21.4% (inactive) | 89.8 | 111 | 1.73% (inactive) | -5.57% (inactive)
12 | COc1ccc2c(CC(=O)Nc3ccc(OC)c(NS(=O)(=O)c4ccc(F)cc4)c3)coc2c1 | 88 | 85% (inactive) | 88% (inactive) | 70.2% (inactive) | 86.3% (inactive) | -1.86% (inactive) | 88.1 | 86.3 | -2.18% (inactive) | -0.33% (inactive)
13 | CN(C)c1ccc(/C(=N\O)c2ccccc2)cc1 | 98.5 | 114% (inactive) | 98.5% (inactive) | 93.9% (inactive) | 92.8% (inactive) | 2.59% (inactive) | 90.3 | 92.8 | 0.13% (inactive) | -13.5% (inactive)
14 | CCOC(=O)C1CCCN(c2cc(=O)n(Cc3ccc(F)cc3)c(=O)[nH]2)C1 (stereo not given) | 92 | 87% (inactive) | 92% (inactive) | 92.6% (inactive) | 97.2% (inactive) | 3.08% (inactive) | 94.1 | 97.2 | -4.67% (inactive) | 0.33% (inactive)
15 | CCCCN(CC)CCCNC(=O)CS(=O)(=O)Cc1nc(-c2cccc(OC)c2)oc1C | 92 | 112% (inactive) | 92% (inactive) | 80.1% (inactive) | 97.2% (inactive) | 10.4% (inactive) | 86.7 | 97.2 | 0.66% (inactive) | -11.3% (inactive)
16 | O=C(NCC1CCCO1)C1CCCN(S(=O)(=O)c2cccc3nsnc23)C1 (stereo not given) | 95.5 | 118% (inactive) | 95.5% (inactive) | 93.2% (inactive) | 98.5% (inactive) | 14.3% (inactive) | 84.2 | 98.5 | -2.27% (inactive) | -7.62% (inactive)
17 | Cc1ccc(S(=O)(=O)N(CCO)c2cc3c(s2)CCCC3)cc1 | 114 | 94.5% (inactive) | 114% (inactive) | 68.6% (inactive) | 81.9% (inactive) | -3.64% (inactive) | 85.6 | 81.9 | -5.32% (inactive) | -7.5% (inactive)
18 | O=c1cc(-c2ccc(Cl)cc2)[nH][nH]1 | 108 | 84% (inactive) | 108% (inactive) | 93.5% (inactive) | 91.6% (inactive) | 5.75% (inactive) | 85.9 | 91.6 | -7.84% (inactive) | 1% (inactive)
19 | CN(C)C(=O)Cn1c(SCC(=O)NC2CCCCC2)nc2ccccc21 | 72 | 76% (inactive) | 72% (inactive) | 101% (inactive) | 102% (inactive) | 14.8% (inactive) | 87.5 | 102 | -6.08% (inactive) | 0.16% (inactive)
20 | CN(C)c1ccc(CNC2CC(C)(C)NC(C)(C)C2)cc1 | 91 | 112% (inactive) | 91% (inactive) | 94.2% (inactive) | 98.9% (inactive) | 7.67% (inactive) | 91.3 | 98.9 | -7.5% (inactive) | -6.07% (inactive)
21 | O=C(NCc1cccnc1)C1c2ccccc2C(=O)N1Cc1ccco1 (stereo not given) | 94.5 | 91% (inactive) | 94.5% (inactive) | 92% (inactive) | 92.9% (inactive) | 11.6% (inactive) | 81.3 | 92.9 | -1.56% (inactive) | -3.65% (inactive)
22 | Cc1ccc(-c2nn(C)c(=O)c3ccccc23)cc1S(=O)(=O)N1CCOCC1 | 77 | 83% (inactive) | 77% (inactive) | 83.8% (inactive) | 92.8% (inactive) | 16% (inactive) | 76.8 | 92.8 | -5.07% (inactive) | -3.06% (inactive)
23 | CSc1nc2c(ccc3ccccc32)o1 | 114 | 83.5% (inactive) | 114% (inactive) | 92.4% (inactive) | 90.7% (inactive) | 2.83% (inactive) | 87.9 | 90.7 | -1.32% (inactive) | 6.94% (inactive)
24 | COc1cccc(-c2cc(C(=O)NCc3ccc(Cl)cc3)no2)c1 | 84 | 94% (inactive) | 84% (inactive) | 97% (inactive) | 89.3% (inactive) | 5.11% (inactive) | 84.2 | 89.3 | -6.62% (inactive) | 0.82% (inactive)
25 | CCOC(=O)Cn1c(=N)n(CCOc2cccc(C)c2)c2ccccc21 | 121 | 106% (inactive) | 121% (inactive) | 99.6% (inactive) | 85.9% (inactive) | 1% (inactive) | 84.9 | 85.9 | -6.67% (inactive) | -0.79% (inactive)
26 | O=C(CNS(=O)(=O)c1ccc(Br)s1)N1CCN(c2ncccn2)CC1 | 98.5 | 116% (inactive) | 98.5% (inactive) | 122% (inactive) | 94.6% (inactive) | -4.04% (inactive) | 98.7 | 94.6 | -4.87% (inactive) | -1.31% (inactive)
27 | O=C(CCn1c(=O)sc2ccccc21)Nc1cccnc1 | 104 | 92% (inactive) | 104% (inactive) | 96.8% (inactive) | 99.6% (inactive) | 8.59% (inactive) | 91 | 99.6 | -3.87% (inactive) | 1.48% (inactive)
28 | CCOc1ccc(NCCC(=O)c2ccc3c(c2)OCO3)cc1 | 90 | 84.5% (inactive) | 90% (inactive) | 75.7% (inactive) | 66.1% (inactive) | -13.5% (inactive) | 79.6 | 66.1 | -6.71% (inactive) | -5.5% (inactive)
